ChEMBL document CHEMBL2034949, “Small Molecule Inhibitors of Regulator of G Protein Signalling (RGS) Proteins” (ACS Med Chem Lett, 2012)
Active and inactive are the calls of the source. The calls are words filed in the database; no cut-off is given here.

Columns and labels:
[1] = Selectivity ratio of IC50 for RGS8 to IC50 RGS4
[2] = Aqueous solubility of the compound at 500 uM; format: physicochemical; settings: buffer
[3] = biological target: Regulator of G-protein signaling 4 (Homo sapiens, UniProt P49798); assay: Inhibition of RGS4 interaction with Galpha0 protein by flow cytometry protein interaction assay
Sequence of Regulator of G-protein signaling 4 (P49798 whole entry): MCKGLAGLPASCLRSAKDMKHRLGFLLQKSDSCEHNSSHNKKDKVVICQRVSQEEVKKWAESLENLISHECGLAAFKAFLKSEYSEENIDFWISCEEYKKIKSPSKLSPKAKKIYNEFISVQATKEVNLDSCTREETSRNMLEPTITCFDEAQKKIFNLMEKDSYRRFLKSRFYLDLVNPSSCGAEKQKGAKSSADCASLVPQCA
In short: (§1)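 Inhibition of Gαo binding to RGS4 or RGS8. IC50 taken as the average of two independent experiments.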

[4] = biological target: T1, Regulator of G-protein signaling 8 (Homo sapiens, UniProt P57771); assay: Inhibition of RGS8 interaction with Galpha0 protein by flow cytometry protein interaction assay; in short: as §1
T1 sequence (P57771 whole entry): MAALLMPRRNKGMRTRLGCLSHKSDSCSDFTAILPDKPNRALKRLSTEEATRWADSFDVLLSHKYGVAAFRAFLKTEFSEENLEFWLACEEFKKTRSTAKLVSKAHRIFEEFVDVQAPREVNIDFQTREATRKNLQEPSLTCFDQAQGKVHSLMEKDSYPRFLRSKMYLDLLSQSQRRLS

[5] = biological target: Muscarinic acetylcholine receptor M3 (Homo sapiens) (UniProt P20309); assay: Activity at human muscarinic M3 receptor expressed in HEK293T cells assessed as increase in carbachol-induced intracellular calcium level at 10 uM after 30 to 45 mins by fluorimetry; format: functional, cell-based; settings: HEK-293T
Sequence of Muscarinic acetylcholine receptor M3 (Homo sapiens) (P20309 whole entry, looked up): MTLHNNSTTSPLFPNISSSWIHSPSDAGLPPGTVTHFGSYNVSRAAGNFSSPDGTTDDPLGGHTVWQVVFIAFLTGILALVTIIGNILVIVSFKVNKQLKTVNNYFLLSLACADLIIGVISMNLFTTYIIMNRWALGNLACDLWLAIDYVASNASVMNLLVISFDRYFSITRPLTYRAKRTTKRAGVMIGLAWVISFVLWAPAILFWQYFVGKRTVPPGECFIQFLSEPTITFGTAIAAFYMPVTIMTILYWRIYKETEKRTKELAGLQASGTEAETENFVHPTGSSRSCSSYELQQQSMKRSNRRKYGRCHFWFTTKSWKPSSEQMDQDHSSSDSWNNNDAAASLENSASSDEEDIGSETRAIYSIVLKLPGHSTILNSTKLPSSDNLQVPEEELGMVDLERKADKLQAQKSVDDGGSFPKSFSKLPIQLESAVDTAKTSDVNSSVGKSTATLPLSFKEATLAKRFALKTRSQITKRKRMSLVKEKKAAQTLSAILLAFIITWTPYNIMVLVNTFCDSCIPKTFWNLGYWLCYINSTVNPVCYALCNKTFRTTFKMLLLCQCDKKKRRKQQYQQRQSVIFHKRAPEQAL
In short: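 HEK-293 cells stably expressing human M3 muscarinic receptor, plated overnight, loaded with Fluo4-NW for 30 min at 37 °C. Compound added at 10 uM final in 1% DMSO; baseline fluorescence read after 30-45 min, then carbachol injected (10 nM final). Intracellular Ca++ rise expressed as percent of baseline; triplicate determinations, DMSO control n=16.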

In the case of `CCn1sc(=O)n(CC(C)C)c1=O`, the Ratio IC50 [1] is reported as 2680 and the solubility [2] is reported as “soluble”.

With `Cc1cccc(-n2sc(=O)n(Cc3ccc(F)cc3)c2=O)c1` the Ratio IC50 [1] was 59.

`Cc1ccc(-n2sc(=O)n(Cc3ccc(Cl)c(Cl)c3)c2=O)cc1` showed a Ratio IC50 [1] of 460.

Work on `O=c1sn(-c2ccc(Cl)c(Cl)c2)c(=O)n1Cc1ccc(F)cc1` yielded a Ratio IC50 [1] of 481.

`Cc1ccc(-n2sc(=O)n(Cc3ccc(F)cc3)c2=O)cc1` showed an IC50 [3] of 0.0301 µM, a Ratio IC50 [1] of 366 and an IC50 [4] of 11 µM. The Activity [5] was “Active”.

`COc1ccc(-n2sc(=O)n(Cc3ccc(F)cc3)c2=O)cc1` gave a Ratio IC50 [1] of 1050.

For `CCn1sc(=O)n(CCOC)c1=O`, the Ratio IC50 [1] was 665 and the Activity [5] was “inactive”.

`O=c1sn(-c2ccccc2)c(=O)n1Cc1ccccc1` gave a Ratio IC50 [1] of 239.

Compound `Cc1ccc(-n2sc(=O)n(Cc3ccccc3)c2=O)cc1` has a Ratio IC50 [1] of 519.

In the case of `CCCCn1sc(=O)n(C)c1=O`, the Ratio IC50 [1] is reported as 1210 and the solubility [2] is reported as “soluble”.

With `O=c1sn(-c2cccc(C(F)(F)F)c2)c(=O)n1Cc1ccc(F)cc1` the Ratio IC50 [1] was 204.

In the case of `O=c1sn(-c2ccccc2)c(=O)n1Cc1ccc(F)cc1`, the Ratio IC50 [1] is reported as 380.

With `CCCCn1c(=O)sn(C(C)(C)C)c1=O` the Ratio IC50 [1] was 2220 and the solubility [2] was “soluble”.

For `O=c1sn(-c2ccc(Cl)cc2)c(=O)n1Cc1ccc(F)cc1`, the Ratio IC50 [1] was 564.

Work on `COc1ccc(Cn2c(=O)sn(-c3ccc(C)cc3)c2=O)cc1` yielded an IC50 [3] of 0.176 µM and a Ratio IC50 [1] of 1780.

In the case of `CC(C)Cn1c(=O)sn(C(C)(C)C)c1=O`, the Ratio IC50 [1] is reported as 6660 and the solubility [2] is reported as “soluble”.

With `CCCCn1sc(=O)n(Cc2ccc(F)cc2)c1=O` the Ratio IC50 [1] was 2020.

Work on `Cc1ccc(Cn2c(=O)sn(-c3ccc(C)cc3)c2=O)cc1` yielded a Ratio IC50 [1] of 1340.

Work on `Cc1ccc(-n2sc(=O)n(CC(C)C)c2=O)cc1` yielded a Ratio IC50 [1] of 550.

Work on `CCn1sc(=O)n(Cc2ccc(F)cc2)c1=O` yielded a Ratio IC50 [1] of 842.

With `Cc1ccc(-n2sc(=O)n(Cc3cccc(C)c3)c2=O)cc1` the Ratio IC50 [1] was 679.

For `Cc1ccc(-n2sc(=O)n(Cc3cccc(Cl)c3)c2=O)cc1`, the Ratio IC50 [1] was 1000.

With `CCn1sc(=O)n(C)c1=O` the Ratio IC50 [1] was 1660 and the solubility [2] was “soluble”.

`Cc1ccc(-n2sc(=O)n(C)c2=O)cc1` showed a Ratio IC50 [1] of 445.

With `CCCCn1sc(=O)n(CC(C)C)c1=O` the Ratio IC50 [1] was 2540 and the solubility [2] was “soluble”.

With `CCCCn1c(=O)sn(-c2ccc(C)cc2)c1=O` the Ratio IC50 [1] was 483.

With `CCCCn1sc(=O)n(CCCC)c1=O` the Ratio IC50 [1] was 4110 and the solubility [2] was “soluble”.

With `CCCCn1c(=O)sn(CC)c1=O` the solubility [2] was “soluble” and the Activity [5] was “inactive”.

`Cc1ccc(Cn2sc(=O)n(Cc3ccccc3)c2=O)cc1` gave a Ratio IC50 [1] of 2840.

In the case of `Cn1c(=O)sn(C(C)(C)C)c1=O`, the Ratio IC50 [1] is reported as 2020 and the solubility [2] is reported as “soluble”.

In the case of `O=c1sn(-c2cccc(Cl)c2)c(=O)n1Cc1ccccc1`, the Ratio IC50 [1] is reported as 335.

Compound `Cc1ccc(Cn2sc(=O)n(Cc3ccc(F)cc3)c2=O)cc1` has a Ratio IC50 [1] of 3090.

`Cc1cccc(-n2sc(=O)n(Cc3ccccc3)c2=O)c1` gave a Ratio IC50 [1] of 558.

`O=c1sn(-c2cccc(Cl)c2)c(=O)n1Cc1ccc(F)cc1` gave a Ratio IC50 [1] of 245.

`Cc1ccc(-n2sc(=O)n(Cc3ccc(Cl)cc3)c2=O)cc1` showed a Ratio IC50 [1] of 2170.

Work on `COc1ccc(-n2sc(=O)n(Cc3ccccc3)c2=O)cc1` yielded a Ratio IC50 [1] of 515.

`O=c1sn(-c2cccc(C(F)(F)F)c2)c(=O)n1Cc1ccccc1` gave a Ratio IC50 [1] of 286.

`O=c1sn(-c2ccc(Cl)cc2)c(=O)n1Cc1ccccc1` gave a Ratio IC50 [1] of 183.

In the case of `O=c1sn(-c2ccc(Cl)c(Cl)c2)c(=O)n1Cc1ccccc1`, the Ratio IC50 [1] is reported as 149.

Compound `Cc1ccc(CN2C(=O)CN(c3ccc(C)cc3)C2=O)cc1` has an IC50 [3] greater than 100 µM and an IC50 [4] greater than 100 µM.
